Assay results from paper PMC3869895 (Investigational New Drugs, 2013).
“Also recorded” adds a separate entry of the source.

Key:
[1] = Pharmacokinetic analysis of total and unbound RO4929097 in serial plasma; type: in vivo, human
[2] = system: circulating angiogenesis factors; details: in vitro; cited from earlier work
[3] = cited from earlier work
gamma secretase = details: cited from earlier work
[4] = system: patients with advanced solid tumors; assay: Phase I 3+3 dose escalation: dose limiting toxicities and adverse events; type: in vivo, human
xenograft models = details: intermittent and daily dosing in xenograft models; cited from earlier work
[5] = in vitro; rather than overt cell death; no reference given; cited from earlier work
advanced solid tumors = assay: Antitumor activity by RECIST 1.1; type: in vivo, human; details: with gemcitabine
Summary of the method: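 Oral test compound once daily on days 1–3, 8–10, […] and 22–24 of 28-day cycles, fasting, with IV gemcitabine 1,000 mg/m2 on days 1, 8 and 15. Measurable disease required. Radiographic restaging every 2 cycles, scored by RECIST 1.1. Prolonged stable disease means stable disease for 4 or more months. Treatment continued until unacceptable toxicity, progression, withdrawal or study completion.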

[6] = stated as given in discussion; no reference given; cited from earlier work
[7] = dose level 3 (45 mg) + gemcitabine, CTCAE v4

Compound: CC(C)(C(=O)NCC(F)(F)C(F)(F)F)C(=O)N[C@@H]1C(=O)Nc2ccccc2-c2ccccc21 [RO4929097]
- autoinduction (Day 10: Day 1 total and free AUC 0-24) ([1]; dose levels 45 and 90 mg): presence of autoinduction
- day 10: day 1 areas under the curve ([1]; with increasing dose levels): below 1
- expression of circulating angiogenesis factors [2]: reduce the expression
- protein binding [3]: highly protein bound
- inhibition of gamma secretase (gamma secretase): potent inhibitor
- DLT Event ([4]; dose level 2 (30 mg) + gemcitabine): Transaminitis
- Grade of DLT event Transaminitis ([4]; dose level 2 (30 mg) + gemcitabine, CTCAE v4): 3
- DLT Event ([4]; dose level 3 (45 mg) + gemcitabine): Transaminitis; also recorded: Maculopapular rash
- Grade of DLT event Maculopapular rash [4, 7]: 3
- Grade of DLT event Transaminitis [4, 7]: 3
- DLT Event ([4]; dose level 4 (90 mg) + gemcitabine): Transaminitis
- Grade of DLT event Transaminitis ([4]; dose level 4 (90 mg) + gemcitabine, CTCAE v4): 3
- Grade of DLT event <75 % RO doses ([4]; dose level 4 (90 mg) + gemcitabine, secondary to prolonged neutropenia): 3
- maximum tolerated dose ([4]; in combination with gemcitabine, exceeded at this dose): < 90 mg
- antitumor activity (xenograft models): demonstrates antitumor activity
- cell phenotype [5]: more flattened phenotype
- stable disease > 4 months (prolonged stable disease), number of patients (advanced solid tumors; 18 patients enrolled): 3 patients
- Best response (RECIST 1.1) (advanced solid tumors; one patient with nasopharyngeal carcinoma, 45 mg dose level): partial response
- half-life [6]: approximately 20 h
